The values below come from paper PMC2871304 (Biochemistry, 2010).

A short description of data set [1]: MFTIR, secondary structure of microfibrils in air. The format is physicochemical. The following applies: amide I region deconvoluted. The gist of the method:
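Aβ(1-42) fibrils, formed by incubating 100 μM peptide in dilute HCl for 2 days at 37°C, were deposited on gold-coated substrates. Infrared microscopy was done in reflection mode at 4 cm−1 resolution with a liquid-nitrogen-cooled MCT detector.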

The subject of data set [2] is protease XIV. The data set can be described thus: Enzymatic degradation of Aβ fibrils by protease XIV. The format is in vitro ADME. As to conditions: protease XIV 100 μg/mL, 24 h, 0.1 M phosphate buffer pH 7.4, 37°C; MALDI-TOF. The essentials:
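Fibrils from 100 μM Aβ(1-42) were aged 2 days at 37°C, then digested with the enzyme. Products (about 1 μg/mL peptide) were mixed with saturated sinapic acid in ACN/0.1% TFA (1:2) and run by MALDI-TOF over 20–5000 Da. Enzyme alone served as control. Cleavage patterns were inferred from substrate specificity (C-terminal to aromatic and basic residues) and fragment masses.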

Data set [3] has as its target insulin degrading enzyme (IDE) (Homo sapiens, UniProt P14735). As to the kind of experiment: Enzymatic degradation of Aβ fibrils by insulin degrading enzyme. It counts as in vitro ADME. The following applies: IDE 50 μg/mL, 48 h, 0.1 M phosphate buffer pH 7.4, 37°C; AFM. The essentials: (§1)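 Fibrils were made from Aβ(1-42): 5 mM in DMSO, sonicated 10 min at 37°C, diluted to 100 μM in 10 mM HCl, sonicated 30 min, filtered through 10,000 MWCO, then held 2 days at 37°C. After enzyme treatment, fibrils on gold-coated substrates were imaged by tapping-mode AFM in air with a 3 N/m silicon cantilever. Tip-convolution calibration gave true dimensions.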

The nature of data set [4]: Circular dichroism, secondary structure content. As to conditions: CD at 37°C, filtered (10K MWCO) samples. It counts as physicochemical. The gist of the method: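 Microfibrils were measured by CD at 37°C before and after enzymatic degradation (24 or 48 h). Spectra were taken at 12 nm·sec−1 and 1 nm resolution, with 4 scans averaged. Enzyme-only solutions were subtracted. Data were expressed as molar residue ellipticity using 42 residues and 0.3 mM peptide. Secondary-structure content was estimated by a published method.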
On the technique in general: CD spectra are sensitive to the conformation of chiral molecules.

Data set [5] has as its target neprilysin (NEP) (Homo sapiens, UniProt P08473). As to the kind of experiment: Enzymatic degradation of Aβ fibrils by neprilysin. The following applies: NEP 50 μg/mL, 48 h, 0.1 M phosphate buffer pH 7.4, 37°C; AFM. The format is in vitro ADME. The gist of the method:
as §1

neprilysin (NEP), sequence (P08473 whole entry, species assumed): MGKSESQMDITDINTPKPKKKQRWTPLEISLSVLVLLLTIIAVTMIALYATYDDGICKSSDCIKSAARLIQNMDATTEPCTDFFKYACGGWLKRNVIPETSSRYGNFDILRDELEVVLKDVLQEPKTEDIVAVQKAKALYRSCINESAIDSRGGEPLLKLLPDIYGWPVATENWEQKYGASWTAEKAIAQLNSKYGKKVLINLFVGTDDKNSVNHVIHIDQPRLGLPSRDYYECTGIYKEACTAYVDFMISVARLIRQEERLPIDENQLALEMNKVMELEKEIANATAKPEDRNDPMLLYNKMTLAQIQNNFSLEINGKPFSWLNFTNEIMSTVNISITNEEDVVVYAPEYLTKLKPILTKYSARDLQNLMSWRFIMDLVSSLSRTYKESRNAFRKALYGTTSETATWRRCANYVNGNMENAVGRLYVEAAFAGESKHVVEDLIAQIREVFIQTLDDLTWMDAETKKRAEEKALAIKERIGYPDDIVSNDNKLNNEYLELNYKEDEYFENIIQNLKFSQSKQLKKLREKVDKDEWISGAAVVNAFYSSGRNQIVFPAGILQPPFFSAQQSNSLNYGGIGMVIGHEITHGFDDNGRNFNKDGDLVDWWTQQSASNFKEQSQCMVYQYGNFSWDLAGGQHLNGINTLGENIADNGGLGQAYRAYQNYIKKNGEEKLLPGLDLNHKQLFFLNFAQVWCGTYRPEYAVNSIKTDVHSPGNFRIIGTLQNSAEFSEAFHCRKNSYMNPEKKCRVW

For “Aβ microfibrils: Fibrils of purchased Aβ(1-42) peptide, incubated in DMSO/10 mM HCl at 37°C for 2 days”, in data set [1], the “alpha-helix and random coil content” value was 12±2%; the beta-sheet content is recorded as 71±8%; the turns content is listed as 17±5%. Further, the “full-length Aβ(1-42) after degradation by protease XIV” value in data set [2] is reported as “no full-length Aβ(1-42) peptides”. Besides, the “degradation on exposure to IDE” value in data set [3] is “almost no significant degradation”. Also, the “beta-strand structures, filtered samples” value in data set [4] is 18±3%. Moreover, the “degradation on exposure to NEP” value in data set [5] is listed as “almost no significant degradation”.
